Reference: PubChem BioAssay
Activity calls are given as the source filed them.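 Rule for the calls, unless noted: active = current rise at least 3 SD above the untreated control mean in each of two repeat wells; inactive = the rest.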

Key:
[1] = molecular target: Potassium voltage-gated channel subfamily KQT member 1 (Homo sapiens) (UniProt P51787); experiment: KCNQ1 channel current potentiators, confirmation, orthogonal assay for KCNQ1 potentiator project, IonWorks patch clamp, KCNQ1-CHO cells (AID 493184); settings: automated patch clamp current, at 10 µM
Sequence of Potassium voltage-gated channel subfamily KQT member 1 (Homo sapiens) (P51787 whole entry, looked up): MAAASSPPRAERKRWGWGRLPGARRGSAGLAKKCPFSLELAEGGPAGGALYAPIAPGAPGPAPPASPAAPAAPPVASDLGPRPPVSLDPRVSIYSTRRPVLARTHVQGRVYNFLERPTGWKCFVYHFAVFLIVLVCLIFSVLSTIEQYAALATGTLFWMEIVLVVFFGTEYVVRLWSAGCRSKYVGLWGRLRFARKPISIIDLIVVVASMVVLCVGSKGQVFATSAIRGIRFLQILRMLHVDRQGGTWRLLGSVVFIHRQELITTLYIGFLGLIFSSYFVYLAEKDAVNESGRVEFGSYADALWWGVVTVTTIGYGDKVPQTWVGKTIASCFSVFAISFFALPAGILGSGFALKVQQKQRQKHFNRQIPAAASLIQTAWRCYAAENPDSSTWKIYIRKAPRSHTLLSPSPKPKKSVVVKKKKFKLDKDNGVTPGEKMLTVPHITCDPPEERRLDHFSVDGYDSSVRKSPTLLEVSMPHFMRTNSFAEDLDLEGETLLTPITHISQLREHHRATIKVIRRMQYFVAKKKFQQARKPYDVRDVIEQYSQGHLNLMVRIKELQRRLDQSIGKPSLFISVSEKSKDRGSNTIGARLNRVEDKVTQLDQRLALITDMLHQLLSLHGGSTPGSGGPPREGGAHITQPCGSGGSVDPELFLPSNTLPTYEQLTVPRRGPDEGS
In short: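 Material: KCNQ1-expressing CHO cells; doses: 10 µM final, single point; probe or stimulus: voltage step from -90 mV holding to +40 mV, 2,000 ms; signal: automated voltage clamp, amphotericin B perforated patch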

[2] = molecular target: Potassium voltage-gated channel subfamily E member 1 (Homo sapiens) + Potassium voltage-gated channel subfamily KQT member 1 (Homo sapiens) (UniProt P15382+P51787); experiment: KCNQ1/KCNE1 complex potentiators, confirmation, selectivity assay for KCNQ1 potentiator project, thallium flux, CHO-K1 KCNQ1/E1 cells (AID 493186;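 active = mean duplicate activation above the buffer control mean plus 5 SD of those controls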); settings: FluxOR thallium flux, at 10 µM
Sequence of Potassium voltage-gated channel subfamily E member 1 (Homo sapiens) + Potassium voltage-gated channel subfamily KQT member 1 (Homo sapiens) (P51787 whole entry, looked up): as the sequence (P51787 whole entry, looked up) above
In short: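 Test system: CHO-K1 cells with KCNQ1/E1. Times: 90-min dye loading then 20-min compound exposure, both at room temperature. Measured by: kinetic FluxOR thallium-flux fluorescence, 10 s baseline plus 110 s after stimulus. Repeats: duplicate wells per compound.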

Row | SMILES | outcome [1] | outcome [2]
1 | CN(CCCNC(=O)CCCOc1cc(=O)n(C)c2ccccc12)Cc1ccccc1 | inactive | 
2 | Cc1ccc(C(=O)O)cc1N=Cc1cc(Br)cc(Br)c1O | inactive | 
3 | O=C(Nc1ccnn1C1CCN(Cc2cc3ccccc3[nH]2)CC1)C1CCOC1 (stereo not given) | inactive | 
4 | CCN(CC)c1ncnc2sc3c(c12)CCC3 | inactive | inactive
5 | O=C(O)CCCN1C(=O)/C(=C\c2ccc(-c3nc4ccccc4s3)o2)SC1=S | inactive | inactive
6 | Cc1cc(C)c2c(=O)n(CC(=O)Nc3cccc(Cl)c3C)sc2n1 | inactive | 
7 | CN(C)CCCN(C(=O)CCc1ccccc1)c1nc2ccc(F)cc2s1 | inactive | 
8 | CCCc1nc2oc3c(NCCCN(C)C)ncnc3c2c2c1CCCC2 | inactive | 
9 | CC(C)NS(=O)(=O)c1ccc(NC(=O)C(C)Oc2ccc(C(=O)c3ccccc3)cc2)cc1 (stereo not given) | inactive | inactive
10 | COc1cc(NC(=O)CSc2ncnc3sc4c(c23)CCC(C)C4)c(C(=O)O)cc1OC (stereo not given) | inactive | 
11 | O=C1C=CC(=O)N1CCNc1ncc(C(F)(F)F)cc1Cl | inactive | inactive
12 | CN(C)S(=O)(=O)N1CCC(CCCC2CCN(S(=O)(=O)N(C)C)CC2)CC1 | inactive | 
13 | COc1cc(C2(c3ccc(O)c(OC)c3)C(=O)Nc3c(C)cc(Br)cc32)ccc1O | inactive | 
14 | COc1ccc(NS(=O)(=O)c2ccc3ccccc3c2)c2ncccc12 | inactive | 
15 | Cc1ccc2c(c1)C1CN(C)CCC1N2C(=S)NC(=O)c1ccc(Br)cc1 (stereo not given) | inactive | 
16 | Cc1nn(-c2cc(C(F)(F)F)ccc2Cl)c2nc(C(Cl)(Cl)Cl)[nH]c(=O)c12 | inactive | 
